From PMC5516890 (Bioconjugate chemistry, 2016)
Read-outs that look alike come from different tables or passages of the source.

Assays:
[1] = target: T1, PSMA (Homo sapiens, UniProt Q04609); conditions: for comparison; cited from earlier work
[2] = target: T1, PSMA; experiment: PSMA inhibition assay; format: biochemical; conditions: LNCaP cell lysates, 4 μM NAAG
Method in brief: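 PSMA source: LNCaP cell lysate. Test compound (0.01 nM–100 μM) incubated with 4 μM NAAG, 37 °C, 2 h. Released glutamate detected with Amplex Red glutamic acid working solution, 37 °C, 60 min; fluorescence ex 490/em 642 nm. IC50 from semilog inhibition curves, then Ki by Cheng–Prusoff. Triplicates; whole inhibition study repeated at least once.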

[3] = Octanol-water partition coefficient; format: physicochemical; conditions: pH 7.4
[4] = tested on: kidneys; experiment: Radiation dosimetry; format: in vivo, NOD-SCID mice
[5] = tested on: PSMA^+ PC3 PIP and PSMA^− PC3 flu xenografts; experiment: Small animal PET imaging; format: in vivo, NOD-SCID mice
Method in brief: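 Male NOD-SCID mice given 1 × 106 PSMA+ PC3 PIP and PSMA− PC3 flu cells s.c. in opposite flanks, cells trypsinized at 80–90% confluence into HBSS. Imaged at 3–5 mm tumors after i.v. 0.36 mCi (13.3 MBq) radiotracer in 0.2 mL PBS under isoflurane/oxygen. PET/CT at 30, 60, 120 min; 10 min per bed, 20 min total; 250–700 keV; FORE/2D-OSEM, decay/dead-time/scatter corrected.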

T1 sequence (Q04609 whole entry): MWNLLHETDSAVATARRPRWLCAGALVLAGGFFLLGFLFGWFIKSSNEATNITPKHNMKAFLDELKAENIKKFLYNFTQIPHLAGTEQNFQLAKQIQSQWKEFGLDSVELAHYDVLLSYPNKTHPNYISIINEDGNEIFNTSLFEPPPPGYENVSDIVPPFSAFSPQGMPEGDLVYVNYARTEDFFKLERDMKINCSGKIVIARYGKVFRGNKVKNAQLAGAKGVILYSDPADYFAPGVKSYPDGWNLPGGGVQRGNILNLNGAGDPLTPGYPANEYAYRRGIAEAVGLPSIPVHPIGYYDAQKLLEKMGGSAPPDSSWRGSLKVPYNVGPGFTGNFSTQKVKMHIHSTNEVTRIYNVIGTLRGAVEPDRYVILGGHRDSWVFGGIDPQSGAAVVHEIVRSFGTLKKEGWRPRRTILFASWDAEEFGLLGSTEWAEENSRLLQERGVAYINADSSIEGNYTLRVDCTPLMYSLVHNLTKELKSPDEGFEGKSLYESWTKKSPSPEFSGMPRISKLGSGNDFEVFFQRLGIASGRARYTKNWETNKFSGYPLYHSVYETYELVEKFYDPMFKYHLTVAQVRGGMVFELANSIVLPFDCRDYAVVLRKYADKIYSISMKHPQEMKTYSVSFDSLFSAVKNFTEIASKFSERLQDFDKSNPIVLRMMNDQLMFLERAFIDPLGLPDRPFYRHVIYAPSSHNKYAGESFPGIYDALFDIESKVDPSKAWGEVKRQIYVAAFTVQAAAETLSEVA

Q: With `O=C(O)CCC(NC(=O)NC(CCCCNC(=O)c1ccc(F)cc1)C(=O)O)C(=O)O` (stereo not shown) [DCFBzL] as the compound, how does the Ki [1] read?
A: 0.00019 µM

Q: With `O=C(O)CCC(NC(=O)NC(CCCCNC(=O)CCc1cn(CCF)nn1)C(=O)O)C(=O)O` (stereo not shown) [YC-88, 2-[3-(1-Carboxy-5-{3-[1-(2-fluoroethyl)-1 H-1,2,3-tria-zol-yl]propanamido}pentyl)ureido]pentanedioic Acid] as the compound, how does the Ki ([2]; 37 °C, 2 h, Cheng–Prusoff conversion) read?
A: 0.0129 µM

Q: What about the Ki ([2]; read-out: Ki 95% confidence intervals) of the same compound?
A: 0.0087 to 0.0191 µM

Q: Which logP [3] does the source give for `O=C(O)CCC(NC(=O)NC(CCCCNC(=O)c1ccc([18F])nc1)C(=O)O)C(=O)O` (stereo not shown) [[^18F]DCFPyL, 2-(3-{1-carboxy-5-[(6-[^18F]fluoropyridine-3-carbonyl)-amino]-pentyl}-ureido)-pentanedioic acid, reference compound] here?
A: -3.27

Q: And the AUC ([4]; male, NOD-SCID, mouse, in vivo)?
A: 340.74 % ID/g-h

Q: What about the biological half-life ([4]; male, NOD-SCID, mouse, in vivo) of the same compound?
A: 1.20 h

Q: Which “uptake in normal tissues on PET images” value ([5]; 30, 60, 120 min postinjection) does the source give for `O=C(O)CCC(NC(=O)NC(CCCCNC(=O)CCc1cn(CC[18F])nn1)C(=O)O)C(=O)O` (stereo not shown) [[^18F]YC-88, 2-[3-(1-carboxy-5-{3-[1-(2-[^18F]fluoroethyl)-1H-1,2,3-triazol-yl]propanamido}pentyl)ureido]-pentanedioic acid] here?
A: extremely low uptake

Q: What about the “PSMA^+ PC3 PIP tumor uptake on PET images” value ([5]; as early as 30 min postinjection, 0.36 mCi i.v.) of the same compound?
A: Intense

Q: What about the logP ([3]; 1-octanol and PBS) of the same compound?
A: −3.91

Q: And the AUC ([4]; kidneys)?
A: 70.7 % ID/g-h

Q: What about the “AUC ratio (agent/YC-88)” value ([4]; kidneys) of the same compound?
A: 1

Q: What about the “kidney absorbed dose, decrease compared to [^18F]DCFPyL” value ([4]; kidneys) of the same compound?
A: ~5 fold

Q: And the biological half-life ([4]; kidneys, single exponential fit of % ID/g data)?
A: 1.52 h
